The values below come from ChEMBL document CHEMBL1138301, “N-(2-Amino-phenyl)-4-(heteroarylmethyl)-benzamides as new histone deacetylase inhibitors” (Bioorg Med Chem Lett, 2007).

Active and inactive are the calls of the source. No cut-off for these calls is given here.

The first series relates to HMEC. The series can be described thus: Antiproliferative activity against human HMEC cells by MTT assay.
Settings: not given
It is filed as cell-based. Summed up:
(§1)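 MTT read-out of cell proliferation/cytotoxicity in human colon cancer HCT116 cells and in normal human mammary epithelial cells (HMEC); IC50 derived.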
Take `Nc1ccccc1NC(=O)c1ccc(Cn2cnc3ccccc3c2=O)cc1`: the IC50 stood at 28 µM.
`Nc1ccccc1NC(=O)c1ccc(Cn2c(=O)[nH]c3ccccc3c2=O)cc1`: the IC50 worked out at 18 µM.
On to `Nc1ccccc1NC(=O)c1ccc(CC2COc3ccccc3C2)cc1` (stereo unspecified), for which half-maximal inhibition (IC50) was put at 23 µM.
`Nc1ccccc1NC(=O)c1ccc(Cn2c(=O)[nH]c3ccsc3c2=O)cc1` had an IC50 of 29 µM.
Consider `Nc1ccccc1NC(=O)c1ccc(CC2COc3ccccc3C2=O)cc1` (stereo unspecified), for which the midpoint of inhibition, the IC50, lay at 6 µM.
In turn, `CCn1c(=O)n(Cc2ccc(C(=O)Nc3ccccc3N)cc2)c(=O)c2sccc21` registered an IC50 of over 50 µM.
The same measure, in the same setting: next, `Nc1ccccc1NC(=O)c1ccc(Cn2c(=O)oc3ccccc3c2=O)cc1`: 21 µM.
In the case of `CCn1c(=O)n(Cc2ccc(C(=O)Nc3ccccc3N)cc2)c(=O)c2ccccc21`, it took 25 µM to reach half-maximal inhibition (IC50).
Consider `Nc1ccccc1NC(=O)c1ccc(CN2C(=O)c3ccccc3C2=O)cc1`, for which the IC50 was over 50 µM.
`Cc1nc2ccccc2c(=O)n1Cc1ccc(C(=O)Nc2ccccc2N)cc1` returned an IC50 of over 50 µM.

For a further series, the system named is T-24. The series can be described thus: Induction of p21WAF1/Cip1 expression in human T24 cells […] after 16 hrs by Western blot analysis relative to MS-275. Format: functional, cell-based. Conditions: T-24, 16 h. The essentials: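 T24 cells exposed to 0, 1, 5 and 25 µM or DMSO alone for 16 h. Whole-cell lysates analysed by Western blot with p21WAF1/Cip1 antibody. Relative effective concentration expressed against MS-275 at 1 µM.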
`Nc1ccccc1NC(=O)c1ccc(Cn2cnc3ccccc3c2=O)cc1`: the EC50 stood at 1 µM.
Regarding `Nc1ccccc1NC(=O)c1ccc(Cn2c(=O)[nH]c3ccccc3c2=O)cc1`, the EC50 was 2 µM.
With `Nc1ccccc1NC(=O)c1ccc(CC2COc3ccccc3C2)cc1` (stereo unspecified), the EC50 worked out at 3 µM.
`Nc1ccccc1NC(=O)c1ccc(Cn2c(=O)[nH]c3ccsc3c2=O)cc1`: the EC50 was determined as 1 µM.
Regarding `Nc1ccccc1NC(=O)c1ccc(CC2COc3ccccc3C2=O)cc1` (stereo unspecified), the EC50 came out at 1 µM.
For the molecule `CCn1c(=O)n(Cc2ccc(C(=O)Nc3ccccc3N)cc2)c(=O)c2sccc21`, the EC50 is 3 µM.
Consider `Nc1ccccc1NC(=O)c1ccc(Cn2c(=O)oc3ccccc3c2=O)cc1`, for which the EC50 worked out at 2 µM.
Take `CCn1c(=O)n(Cc2ccc(C(=O)Nc3ccccc3N)cc2)c(=O)c2ccccc21`: the EC50 amounted to 0.6 µM.
Turning to `Nc1ccccc1NC(=O)c1ccc(CN2C(=O)c3ccccc3C2=O)cc1`, the EC50 amounted to 3 µM.
Consider `Cc1nc2ccccc2c(=O)n1Cc1ccc(C(=O)Nc2ccccc2N)cc1`, for which the EC50 came out at 2 µM.

The subject of a further series is HCT-116. Description: Antitumor activity against HCT116 xenografted nude mouse assessed as tumor growth inhibition at 20 mg/kg, ip after 14 days. Conditions: HCT-116, ip, 336 h, route intraperitoneal. Format: functional, Homo sapiens. The essentials: (§2)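 Human tumour xenografts (A549 non-small cell lung, DU145 prostate, HCT116 colon) grown in nude mice, 6 animals per group. Dosing once daily for 14 days, intraperitoneal or oral. Read-out is % tumour growth inhibition versus vehicle-treated control animals.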
`Nc1ccccc1NC(=O)c1ccc(Cn2c(=O)[nH]c3ccccc3c2=O)cc1`: the inhibition in vivo at 20 mg/kg was 51%.

Tested on in a further series: not listed separately
Description: Half life in Sprague-Dawley rat at 2.5 mg/kg, iv. Format: ADME, organism-based. Further details: dose 2.5 mg/kg, route intravenous. Conditions: in vivo. Summed up:
(§3)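 Pharmacokinetics with single dosing at 2.5 mg/kg iv or 5.0 mg/kg po. Vehicles were acidified saline or acidified saline/PEG400. Half-life and oral availability were determined.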
The molecule `Nc1ccccc1NC(=O)c1ccc(Cn2c(=O)[nH]c3ccsc3c2=O)cc1` had a half-life of 1.3 h.
On the same count and under the same terms, next, `CCn1c(=O)n(Cc2ccc(C(=O)Nc3ccccc3N)cc2)c(=O)c2sccc21`: 1.2 h; `Cc1nc2ccccc2c(=O)n1Cc1ccc(C(=O)Nc2ccccc2N)cc1`: 0.9 h.

In a further series the test system is HCT-116. The series can be described thus: Apoptosis in human HCT116 cells. It is filed as functional, cell-based.
Settings: not given
For the molecule `Nc1ccccc1NC(=O)c1ccc(Cn2cnc3ccccc3c2=O)cc1`, the outcome was Active.
In the case of `Nc1ccccc1NC(=O)c1ccc(Cn2c(=O)[nH]c3ccccc3c2=O)cc1`, the outcome was Active.
Same read-out and setting: next, `Nc1ccccc1NC(=O)c1ccc(CC2COc3ccccc3C2)cc1` (stereo unspecified): “Active”; `Nc1ccccc1NC(=O)c1ccc(Cn2c(=O)[nH]c3ccsc3c2=O)cc1`: “Active”; `Nc1ccccc1NC(=O)c1ccc(CC2COc3ccccc3C2=O)cc1` (stereo unspecified): “Active”.
Consider `CCn1c(=O)n(Cc2ccc(C(=O)Nc3ccccc3N)cc2)c(=O)c2sccc21`, for which the outcome was Active.
On to `Nc1ccccc1NC(=O)c1ccc(Cn2c(=O)oc3ccccc3c2=O)cc1`, for which the result was Active.
Regarding `CCn1c(=O)n(Cc2ccc(C(=O)Nc3ccccc3N)cc2)c(=O)c2ccccc21`, the outcome was Active.
With `Nc1ccccc1NC(=O)c1ccc(CN2C(=O)c3ccccc3C2=O)cc1`, the outcome was Active.
As for `Cc1nc2ccccc2c(=O)n1Cc1ccc(C(=O)Nc2ccccc2N)cc1`, the result was Active.

The next series deals with HCT-116. Description: Antiproliferative activity against human HCT116 cells by MTT assay. It is filed as functional, cell-based.
Settings: not given
Summed up:
as §1
The molecule `Nc1ccccc1NC(=O)c1ccc(Cn2cnc3ccccc3c2=O)cc1` came in with a half-inhibitory concentration (IC50) of 0.4 µM.
Take `Nc1ccccc1NC(=O)c1ccc(Cn2c(=O)[nH]c3ccccc3c2=O)cc1`: inhibition was half-maximal at 0.8 µM (IC50).
The molecule `Nc1ccccc1NC(=O)c1ccc(CC2COc3ccccc3C2)cc1` (stereo unspecified) had an IC50 of 2 µM.
For `Nc1ccccc1NC(=O)c1ccc(Cn2c(=O)[nH]c3ccsc3c2=O)cc1`, the IC50 was 0.4 µM.
For `Nc1ccccc1NC(=O)c1ccc(CC2COc3ccccc3C2=O)cc1` (stereo unspecified), 0.9 µM corresponded to half-maximal inhibition (IC50).
On to `CCn1c(=O)n(Cc2ccc(C(=O)Nc3ccccc3N)cc2)c(=O)c2sccc21`, for which the IC50 stood at 0.8 µM.
With `Nc1ccccc1NC(=O)c1ccc(Cn2c(=O)oc3ccccc3c2=O)cc1`, the IC50 is 0.3 µM.
For the molecule `CCn1c(=O)n(Cc2ccc(C(=O)Nc3ccccc3N)cc2)c(=O)c2ccccc21`, the IC50 was found to be 0.4 µM.
Same read-out and setting: next, `Nc1ccccc1NC(=O)c1ccc(CN2C(=O)c3ccccc3C2=O)cc1`: 5 µM; `Cc1nc2ccccc2c(=O)n1Cc1ccc(C(=O)Nc2ccccc2N)cc1`: 0.6 µM.

Tested on in the next series: not listed separately
The series can be described thus: Oral bioavailability in Sprague-Dawley rat at 5.0 mg/kg, po. It is filed as ADME, organism-based. Conditions: in vivo. Summed up: as §3
`Nc1ccccc1NC(=O)c1ccc(Cn2c(=O)[nH]c3ccsc3c2=O)cc1` came in with a bioavailability of 47%.
As to `CCn1c(=O)n(Cc2ccc(C(=O)Nc3ccccc3N)cc2)c(=O)c2sccc21`, the bioavailability amounted to 64%.
Same read-out and setting: next, `Cc1nc2ccccc2c(=O)n1Cc1ccc(C(=O)Nc2ccccc2N)cc1`: 16%.

The subject of a further series is A549. The series can be described thus: Antitumor activity against A549 xenografted nude mouse assessed as tumor growth inhibition at 80 mg/kg, po after 14 days. Format: functional, Homo sapiens. Conditions: A549, 336 h. The essentials: as §2
With `Nc1ccccc1NC(=O)c1ccc(Cn2c(=O)[nH]c3ccsc3c2=O)cc1`, the inhibition in vivo at 80 mg/kg came out at 55%.

The test system of another series is HCT-116. The series can be described thus: Antitumor activity against HCT116 xenografted nude mouse assessed as tumor growth inhibition at 40 mg/kg, ip after 14 days. Format: functional, Homo sapiens. Conditions: HCT-116, ip, 336 h, route intraperitoneal. The essentials:
as §2
With `Nc1ccccc1NC(=O)c1ccc(Cn2c(=O)[nH]c3ccccc3c2=O)cc1`, the inhibition in vivo at 40 mg/kg was determined as 59%.
Consider `Nc1ccccc1NC(=O)c1ccc(Cn2c(=O)[nH]c3ccsc3c2=O)cc1`, for which the inhibition in vivo at 40 mg/kg is 61%.

The next series relates to T-24. The series can be described thus: Induction of histone H4 acetylation in human T24 cells after 16 hrs by immunoblot relative to MS-275. It is filed as functional, cell-based. Conditions: T-24, 16 h. Summed up: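 T24 cells exposed to 0, 1, 5 and 25 µM for 16 h, then harvested. Histones acid-extracted, run on SDS–PAGE and immunoblotted with antibodies to H4 and to acetylated H4. Relative effective concentration expressed against MS-275 at 1 µM.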
As for `Nc1ccccc1NC(=O)c1ccc(Cn2cnc3ccccc3c2=O)cc1`, the EC50 was under 1 µM.
Molecule `Nc1ccccc1NC(=O)c1ccc(Cn2c(=O)[nH]c3ccccc3c2=O)cc1` came in with an EC50 of 1 µM.
`Nc1ccccc1NC(=O)c1ccc(CC2COc3ccccc3C2)cc1` (stereo unspecified) yielded an EC50 of 3 µM.
In turn, `Nc1ccccc1NC(=O)c1ccc(Cn2c(=O)[nH]c3ccsc3c2=O)cc1` came in with an EC50 of 1 µM.
Consider `Nc1ccccc1NC(=O)c1ccc(CC2COc3ccccc3C2=O)cc1` (stereo unspecified), for which a half-maximal effect (EC50) was put at 2 µM.
Consider `CCn1c(=O)n(Cc2ccc(C(=O)Nc3ccccc3N)cc2)c(=O)c2sccc21`, for which a half-maximal response (EC50) required 1 µM.
Take `Nc1ccccc1NC(=O)c1ccc(Cn2c(=O)oc3ccccc3c2=O)cc1`: the midpoint of the response, the EC50, lay at 1 µM.
Still for that read-out and setting: next, `CCn1c(=O)n(Cc2ccc(C(=O)Nc3ccccc3N)cc2)c(=O)c2ccccc21`: 1 µM.
`Nc1ccccc1NC(=O)c1ccc(CN2C(=O)c3ccccc3C2=O)cc1`: the EC50 came out at 5 µM.
Molecule `Cc1nc2ccccc2c(=O)n1Cc1ccc(C(=O)Nc2ccccc2N)cc1` displayed a half-maximal effective concentration (EC50) of 1 µM.

In a further series the test system is DU-145. Description: Antitumor activity against DU145 xenografted nude mouse assessed as tumor growth inhibition at 80 mg/kg, po after 14 days. Conditions: DU-145, 336 h. It is filed as functional, Homo sapiens. The essentials:
as §2
As to `Nc1ccccc1NC(=O)c1ccc(Cn2c(=O)[nH]c3ccsc3c2=O)cc1`, the inhibition in vivo at 80 mg/kg stood at 67%.

The next series concerns HCT-116. The series can be described thus: Cell cycle arrest in HCT116 cells by accumulation at G2/M phase. Format: functional, cell-based. Conditions: Homo sapiens.
For `Nc1ccccc1NC(=O)c1ccc(Cn2cnc3ccccc3c2=O)cc1`, the result was Active.
The same measure, in the same setting: next, `Nc1ccccc1NC(=O)c1ccc(Cn2c(=O)[nH]c3ccccc3c2=O)cc1`: “Active”.
As for `Nc1ccccc1NC(=O)c1ccc(CC2COc3ccccc3C2)cc1` (stereo unspecified), the outcome was Active.
On the same count and under the same terms, with `Nc1ccccc1NC(=O)c1ccc(Cn2c(=O)[nH]c3ccsc3c2=O)cc1` the entry was “Active”; with `Nc1ccccc1NC(=O)c1ccc(CC2COc3ccccc3C2=O)cc1` (stereo unspecified), “Active”.
On the same count and under the same terms, next, `CCn1c(=O)n(Cc2ccc(C(=O)Nc3ccccc3N)cc2)c(=O)c2sccc21`: “Active”; `Nc1ccccc1NC(=O)c1ccc(Cn2c(=O)oc3ccccc3c2=O)cc1`: “Active”.
`CCn1c(=O)n(Cc2ccc(C(=O)Nc3ccccc3N)cc2)c(=O)c2ccccc21`: the outcome was Active.
Regarding `Nc1ccccc1NC(=O)c1ccc(CN2C(=O)c3ccccc3C2=O)cc1`, the outcome was Active.
As for `Cc1nc2ccccc2c(=O)n1Cc1ccc(C(=O)Nc2ccccc2N)cc1`, the outcome was Active.

In the next series the target is Histone deacetylase 1 (Homo sapiens, UniProt Q13547). The series can be described thus: Inhibition of human recombinant HDAC1 expressed in insect Sf9 cells.
Chain of Histone deacetylase 1 (Q13547 whole entry): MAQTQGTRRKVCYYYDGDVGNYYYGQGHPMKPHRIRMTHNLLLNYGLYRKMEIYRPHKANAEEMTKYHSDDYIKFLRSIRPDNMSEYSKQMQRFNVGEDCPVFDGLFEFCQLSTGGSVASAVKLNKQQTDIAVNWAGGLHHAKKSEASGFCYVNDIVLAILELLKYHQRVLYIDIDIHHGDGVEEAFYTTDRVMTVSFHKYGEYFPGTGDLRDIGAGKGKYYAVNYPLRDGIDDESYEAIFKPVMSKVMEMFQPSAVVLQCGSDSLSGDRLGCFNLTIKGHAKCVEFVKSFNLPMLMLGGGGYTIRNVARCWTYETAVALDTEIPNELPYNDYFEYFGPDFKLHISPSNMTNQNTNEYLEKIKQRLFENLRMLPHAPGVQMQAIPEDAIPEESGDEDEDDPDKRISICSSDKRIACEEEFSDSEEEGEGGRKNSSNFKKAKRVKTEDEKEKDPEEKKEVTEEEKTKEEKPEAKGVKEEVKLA
Settings: not given
Summed up: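 FLAG-tagged recombinant HDAC1 expressed in Sf9 cells, purified by anti-FLAG affinity resin and size-exclusion chromatography. Substrate BocLys(acetyl)AMC. Deacetylated product detected fluorometrically after trypsin release of AMC (excitation 360 nm). IC50 determined.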
In the case of `Nc1ccccc1NC(=O)c1ccc(Cn2cnc3ccccc3c2=O)cc1`, the concentration for half-maximal inhibition (IC50) came out at 0.1 µM.
Take `Nc1ccccc1NC(=O)c1ccc(Cn2c(=O)[nH]c3ccccc3c2=O)cc1`: the concentration for half-maximal inhibition (IC50) amounted to 0.06 µM.
For the molecule `Nc1ccccc1NC(=O)c1ccc(CC2COc3ccccc3C2)cc1` (stereo unspecified), the half-maximal inhibitory concentration (IC50) was 1 µM.
With `Nc1ccccc1NC(=O)c1ccc(Cn2c(=O)[nH]c3ccsc3c2=O)cc1`, the IC50 is 0.06 µM.
As to `Nc1ccccc1NC(=O)c1ccc(CC2COc3ccccc3C2=O)cc1` (stereo unspecified), the IC50 stood at 0.09 µM.
As to `CCn1c(=O)n(Cc2ccc(C(=O)Nc3ccccc3N)cc2)c(=O)c2sccc21`, the IC50 amounted to 0.3 µM.
For `Nc1ccccc1NC(=O)c1ccc(Cn2c(=O)oc3ccccc3c2=O)cc1`, the IC50 came to 0.1 µM.
On to `CCn1c(=O)n(Cc2ccc(C(=O)Nc3ccccc3N)cc2)c(=O)c2ccccc21`, for which the IC50 was 0.2 µM.
For `Nc1ccccc1NC(=O)c1ccc(CN2C(=O)c3ccccc3C2=O)cc1`, the IC50 worked out at 0.2 µM.
For the molecule `Cc1nc2ccccc2c(=O)n1Cc1ccc(C(=O)Nc2ccccc2N)cc1`, the IC50 turned out to be 0.08 µM.
